# Apaf-1 act – activators of human Apaf-1 apoptosome, primary screen, biochemical, DEVD-Rh110 fluorescence, uHTS; Apoptotic protease-activating factor 1 (Homo sapiens), O14727; Apaf-1 apoptosome caspase-3 activation; hits give low values; activity change, negative = activation, % at 20 µM; 0.31% of 330,000 active; AID 489031, 2010;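 active = activity change at or below -40% at 20 µM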
# Target sequence (O14727 whole entry, looked up): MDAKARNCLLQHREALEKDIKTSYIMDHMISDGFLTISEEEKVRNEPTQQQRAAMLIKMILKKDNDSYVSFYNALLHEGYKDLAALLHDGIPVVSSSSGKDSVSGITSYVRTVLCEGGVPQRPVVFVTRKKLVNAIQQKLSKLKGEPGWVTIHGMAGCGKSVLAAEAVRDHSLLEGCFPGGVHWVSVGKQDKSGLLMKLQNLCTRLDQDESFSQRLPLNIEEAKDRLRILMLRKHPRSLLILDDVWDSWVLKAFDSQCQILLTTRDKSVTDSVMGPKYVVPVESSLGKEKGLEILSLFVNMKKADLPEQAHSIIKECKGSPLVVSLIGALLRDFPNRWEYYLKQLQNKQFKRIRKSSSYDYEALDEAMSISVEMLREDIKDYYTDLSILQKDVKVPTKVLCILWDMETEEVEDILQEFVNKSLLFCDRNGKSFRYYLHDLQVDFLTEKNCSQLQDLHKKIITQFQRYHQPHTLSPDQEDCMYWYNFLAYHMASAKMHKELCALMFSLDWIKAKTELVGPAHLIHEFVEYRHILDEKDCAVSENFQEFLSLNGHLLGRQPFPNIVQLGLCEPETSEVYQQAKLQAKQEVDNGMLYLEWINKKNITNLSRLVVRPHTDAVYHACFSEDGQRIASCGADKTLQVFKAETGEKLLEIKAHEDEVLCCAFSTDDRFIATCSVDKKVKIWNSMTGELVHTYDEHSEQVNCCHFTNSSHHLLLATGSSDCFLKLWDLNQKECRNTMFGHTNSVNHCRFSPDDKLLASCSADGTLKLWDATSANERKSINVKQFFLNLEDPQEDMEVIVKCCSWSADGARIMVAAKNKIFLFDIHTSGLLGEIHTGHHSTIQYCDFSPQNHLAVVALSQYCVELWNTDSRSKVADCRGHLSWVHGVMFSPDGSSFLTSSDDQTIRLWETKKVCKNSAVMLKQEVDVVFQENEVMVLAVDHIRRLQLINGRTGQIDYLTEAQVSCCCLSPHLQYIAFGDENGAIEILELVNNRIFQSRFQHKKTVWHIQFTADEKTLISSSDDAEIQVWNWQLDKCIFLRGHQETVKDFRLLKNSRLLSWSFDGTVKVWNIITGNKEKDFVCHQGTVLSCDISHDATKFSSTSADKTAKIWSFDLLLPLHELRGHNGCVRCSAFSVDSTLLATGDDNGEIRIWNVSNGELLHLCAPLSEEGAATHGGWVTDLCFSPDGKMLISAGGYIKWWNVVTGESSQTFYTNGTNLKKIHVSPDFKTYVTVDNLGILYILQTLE
#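 Assay system – biochemical Apaf-1 apoptosome reconstitution · Medium – 20 mM HEPES buffer, pH 7.5, containing CHAPS and BSA · Incubation – 30 min preincubation, 50 min reaction, room temperature · Measured by – Caspase-3-released Rh110 fluorescence, 540 nm emission, 480 nm excitation · Read-out – Caspase-3 cleavage activity downstream of Apaf-1 activation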
# Rh110 interf act – Rh110 fluorescence interference by putative Apaf-1 activators, confirmation, artefact control for Apaf-1 activator project, biochemical, 20 µM | shares compounds with Apaf-1 act | 980 tested, under 10 active | fluorescence interference (activity change), % at 20 µM, hits read low | quenched caspase reaction, Ex480/Em540;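 active = mean activity change at or below -40% when tested at 20 µM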
# Apaf-1 act conf2 – Apaf-1 activators, single-dose retest, confirmation, biochemical, fluorescence, DEVD-Rh110, 20 µM; shares compounds with Apaf-1 act; reconstituted apoptosome caspase-3 activity; hits give low values; 5% of 980 active; activity change, negative = activation, % at 20 µM; AID 504617, 2011;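 active = mean activity change at or below -40%, meaning activation of 40% or more, at 20 µM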
# Apaf1 act interf – fluorescence interference of Apaf-1 activator hits, dose response, artefact control for Apaf-1 activator project; 55 tested, under 10 active; fluorescence interference counterscreen, Apaf-1 activator assay; AID 588592, 2011; EC50, µM; shares compounds with Apaf-1 act; call rule not given here
# The depositor's hits bear a star; . = no result shown. Not all results are given here.
SMILES,Apaf-1 act,Rh110 interf act,Apaf-1 act conf2,others
COc1ccc(C2=NO[C@@H]3[C@@H]4C[C@@H]([C@H]5C(=O)N(C)C(=O)[C@@H]45)[C@H]23)c(OC)c1,-62.9*,7.7,13.6,
COc1ccc(C2=NN(c3ccccc3)C(=O)/C2=C\c2ccc(O)c(OC)c2)cc1,89.9,.,.,
C1=CC2c3ccccc3NC(c3ccncc3)C2C1 (configuration not stated),49.4,.,.,
CCN1CCN(C2=C(NS(=O)(=O)c3ccc(NC(C)=O)cc3)C(=O)c3ccccc3C2=O)CC1,73.7,.,.,
CC1(C)Cc2cccc(OCC(=O)N3CCN(c4cccc(C(F)(F)F)c4)CC3)c2O1,44.6,.,.,
Cc1cc(OCC(=O)NCCO)ccc1Cl,-53.5*,7.0,10.5,
COc1ccc(C2/C(=C(/O)c3ccc4c(c3)CC(C)O4)C(=O)C(=O)N2CCCn2ccnc2)cc1 (configuration not stated),41.6,.,.,
COc1ccc(OC)c(Nc2cc3ccccc3c(=O)[nH]2)c1,96.8,.,.,
C#CCOCCOCCOCCNc1nc(N2CCN(C(=O)CCCCCCCCCCNC(=O)Cn3cc(CCCCCN)nn3)CC2)nc(N2CCN(C(=O)CCCCCCCCCCNC(=O)[C@H]([C@@H](C)CC)n3cc(CCCCCN)nn3)CC2)n1,74.3,.,.,
O=C1c2ccccc2C(=O)C12OC2c1cccc2ccccc12 (configuration not stated),94.5,.,.,
Cc1c(C(=O)Nc2ccncc2)sc2nc(-c3ccc(F)cc3)cn12,-43.8*,7.4,-27.1,
COc1ccc(C2C(C#N)=C(N)Oc3n[nH]c(-c4ccccn4)c32)c(OC)c1OC (configuration not stated),-508.1*,7.2,18.8,
COc1ccc(OCc2nnc(SCC(=O)NC3CC3)n2C)cc1,-96.5*,-2.5,8.4,
CCCN(C(=O)COC(=O)C12CCC(=O)N1c1ccccc1S2)c1c(N)n(Cc2ccccc2)c(=O)[nH]c1=O (configuration not stated),-50.2*,3.7,14.2,
CC(C)=NOc1nc(N(C)C)nc(N(C)C)n1,-76.1*,2.6,1.0,
Cc1ccc(C(C[N+](=O)[O-])c2c(C)[nH]n(-c3ccccc3)c2=O)cc1 (configuration not stated),93.4,.,.,
CCN(c1ccccc1)S(=O)(=O)c1ccc(Cl)c(NC(=O)Nc2ccc(Cl)cc2C#N)c1,40.2,.,.,
Cc1cc(-c2nnc(CCC(=O)NC(C)(C)C34CC5CC(CC(C5)C3)C4)o2)no1,-54.5*,7.8,5.0,
Cc1ccc(C)c(NC(=S)Nc2cccc3cnccc23)c1,95.7,.,.,
CC(=O)Nc1ccc(S(=O)(=O)NCc2ccc3c(c2)cc(C)n3C)cc1,51.2,.,.,
COc1ccccc1/C=C1/C(=O)N(c2ccccc2)N=C1C,92.5,.,.,
Cc1cc(Cl)ccc1NC(=S)NC1CCCC1,-42.3*,11.9,23.1,
CCCCN(C(=O)c1cccc(S(=O)(=O)N2CCOCC2)c1)c1c(N)n(CCC)c(=O)[nH]c1=O,-84.0*,0.2,4.6,
CC(=O)CC(c1ccccc1)c1c(O)c2ccccc2oc1=O (configuration not stated),3.9,.,.,
COc1ccc(-c2nc(-c3ccccc3)nc(N3CCN(C)CC3)c2C#N)cc1,41.2,.,.,
SMILES,Apaf-1 act,Rh110 interf act,Apaf-1 act conf2,others
Cc1[nH]cnc1CSCc1ccc(Cl)cc1,-426.1*,3.3,15.8,
C[C@H]1CN([C@@H](C)CO)C(=O)Cc2cc(NC(=O)CCC(F)(F)F)ccc2O[C@H]1CN(C)Cc1ccc(-c2ccccc2)cc1,40.8,.,.,
C/C=N/NC(=O)c1cc(Br)ccc1O,57.1,.,.,
Cc1ccc(C(=O)NNc2cc(N3CCCC3)nc(N3CCCC3)n2)cc1,97.0,.,.,
C#CCOCCOCCOCCNc1nc(N2CCN(C(=O)CCCCCCCCCCNC(=O)[C@@H](CCC(=O)O)n3cc(CCCCCN)nn3)CC2)nc(N2CCN(C(=O)CCCCCCCCCCNC(=O)[C@H](CO)n3cc(CCCCCN)nn3)CC2)n1,54.4,.,.,
Cc1ccccc1Oc1ncnc2oc(-c3ccccc3)cc12,-75.5*,-6.5,10.7,
COc1cc(/C=C2\SC(=O)N(c3cccc(Cl)c3)C2=O)cc([N+](=O)[O-])c1O,-141.9*,3.0,-132.4*,Apaf1 act interf=>100
O=[N+]([O-])c1ccc(/C=C/c2ccc3cccc([N+](=O)[O-])c3n2)cc1,-107.3*,-7.6,10.9,
COc1cc(OC)cc(-c2sc3ccc(OC)cc3c2C#CC2(N)CCCCC2)c1,67.2,.,.,
C/C(=N\Nc1ccc([N+](=O)[O-])cc1)c1ccc(C#N)cc1,-44.0*,6.1,1.6,
CCOc1cc(/C=C2/C(=O)N(c3ccccc3)N=C2C)ccc1OC(=O)c1ccco1,96.9,.,.,
C=C(C)C(=O)Nc1cccc(C2=NOC3(C2)C[C@H](C(N)=O)N(C(=O)c2ccccc2)C3)c1 (some centres not stated),-64.2*,-6.5,-58.6*,Apaf1 act interf=>100
C=C(C)C(=O)Nc1cccc(C2=NOC3(C2)C[C@@H](C(N)=O)N(C(=O)C(=C)C)C3)c1 (some centres not stated),-291.0*,1.1,-132.6*,Apaf1 act interf=>100
CCCCCCN(C(=O)CCCCCN1C(=O)NC(c2ccc(-c3ccccc3)cc2)C(C(=O)OCc2ccccc2)=C1C)C(C(=O)NCCCC)c1cccc(C(=O)OC)c1 (configuration not stated),79.0,.,.,
O=C1OC(Nc2cc(Br)cc3cccnc23)c2ccccc21 (configuration not stated),96.8,.,.,
O=C(Cc1cccc(C(F)(F)F)c1)OCC(=O)N1CCN(S(=O)(=O)c2ccc(Cl)cc2)CC1,51.1,.,.,
COc1cc(OC)cc(-c2sc3ccc(OC)cc3c2-c2ccc(OCCN3CCCCC3)cc2)c1,59.7,.,.,
O=C(Nc1cccc(-n2cnnn2)c1)c1ccc(C(F)(F)F)cc1,-67.2*,4.0,-0.1,
CCCCOc1ccc(C(=O)NCC(=O)NCC(c2cccs2)N2CCOCC2)cc1 (configuration not stated),41.4,.,.,
COc1cc2c(cc1OC)CN(Cc1cc(=O)n3c(-c4ccccc4)csc3n1)CC2,41.9,.,.,
COc1ccc(OCC(NS(=O)(=O)c2ccc(-n3cnnn3)cc2)C(C)C)cc1 (configuration not stated),-424.1*,12.9,5.8,
c1ccc(CNc2nc(NCc3ccccc3)c3ccccc3n2)cc1,65.9,.,.,
CCOC(=O)C1CCCN(C2=C(NS(=O)(=O)c3ccc(Br)cc3)C(=O)c3ccccc3C2=O)C1 (configuration not stated),67.0,.,.,Apaf1 act interf=>100
C=C(C)C(=O)Nc1cccc(C2=NOC3(C2)C[C@H](C(N)=O)N(C(=O)/C=C/C)C3)c1 (some centres not stated),-280.4*,8.8,-125.9*,Apaf1 act interf=>100
O=C(O)CCCN1C(=O)/C(=C\c2ccc(-c3nc4ccccc4s3)o2)SC1=S,-80.6*,15.5,-119.8*,Apaf1 act interf=>100
SMILES,Apaf-1 act,Rh110 interf act,Apaf-1 act conf2,others
COc1ccccc1C(=O)NC(CCSC)C(=O)N1CCC(Cc2ccccc2)CC1 (configuration not stated),44.0,.,.,
Cc1cc(C)cc(NC2=C(N)C(=O)c3ccccc3C2=O)c1,73.7,.,.,
CN1CCN(c2ccc(NC(=O)c3ccc(-c4ccc(Br)cc4)o3)cc2)CC1,45.3,.,.,
CC1=NN(c2ccccc2)C(=O)/C1=C/c1cc2cc(C)ccc2nc1N1CCCCC1,94.2,.,.,
O=C(N/N=C/c1cn(-c2ccccc2)nc1-c1cccnc1)c1ccccc1,-51.6*,-0.2,16.3,
O=C1C(=O)N(c2nccs2)C(c2ccccc2F)/C1=C(\O)c1ccc2c(c1)OCCO2 (configuration not stated),-40.1*,13.1,19.7,
C=CCn1c(N)c(C(=O)NCC2CCCO2)c2nc3ccccc3nc21 (configuration not stated),77.7,.,.,
CC(=O)[C@H]1[C@@H]2C(=O)N(c3cccc(Cl)c3)C(=O)[C@@H]2[C@H]2c3ccccc3C=CN21,73.0,.,.,
CCn1cc(CN2CCC(n3nccc3NC(=O)Cc3ccccc3)CC2)cn1,-53.4*,-0.2,8.7,
CCN(Cc1ccccc1)C(=O)c1cccc(S(=O)(=O)N2CCN(c3ccc(F)cc3)CC2)c1,42.1,.,.,

# Screening data: PubChem BioAssay, Sanford-Burnham Center for Chemical Genomics
